GalR3 antagonist – GalR3 antagonists in HEK293 cells, primary screen, cell-based, fluorescence readout; Galanin receptor type 3 (Homo sapiens), O60755; HEK293 GalR3-CNG cAMP membrane potential fluorescence; galR3 body fused to GalR1 C-terminus; inhibition, % at 3 µM; 360,000 tested, 0.44% active; AID 651719, 2012;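 active = inhibition above the screen-wide average plus 3 SD, cut at about 13% in these data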;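 also: forskolin and galanin both at EC90 stimulate the cells; cAMP rise reported by CNG channel membrane potential dye signal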
Target sequence (O60755 1-299 limits assumed): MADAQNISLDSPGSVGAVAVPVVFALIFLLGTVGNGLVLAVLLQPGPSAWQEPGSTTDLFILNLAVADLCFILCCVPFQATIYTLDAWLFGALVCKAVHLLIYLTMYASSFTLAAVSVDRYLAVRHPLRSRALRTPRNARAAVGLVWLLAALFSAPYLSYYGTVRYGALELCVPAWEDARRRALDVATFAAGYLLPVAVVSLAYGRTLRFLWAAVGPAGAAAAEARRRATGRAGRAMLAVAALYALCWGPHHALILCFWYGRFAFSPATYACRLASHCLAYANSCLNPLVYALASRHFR
OX1R antag-1 – OX1R (HCRTR1) antagonists, primary screen, fluorescence, CHO/OX1R cells, Fluo-8 calcium, orexin A; 330,000 tested, 0.43% active; Orexin/Hypocretin receptor type 1 (Homo sapiens), O43613; Fluo-8 calcium fluorescence; inhibition, % at 5 µM;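 active = inhibition above its plate's threshold, mean inhibition of all tested compounds on the plate plus 3 SD, cut at about 37% in these data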
GPR7 antag – GPR7 receptor antagonists, primary screen, cell-based, fluorescence, single concentration; inhibition, % at 4.4 µM; 290,000 tested, 1.1% active; GPR7-expressing cells, fluorescence antagonist assay; Neuropeptides B/W receptor type 1 (Homo sapiens), P48145; AID 1861, 2009; in the data active = inhibition above about 16%, passing the limit was not always enough;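 also: cells stimulated with the agonist NPW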
Target sequence (P48145 whole entry, looked up): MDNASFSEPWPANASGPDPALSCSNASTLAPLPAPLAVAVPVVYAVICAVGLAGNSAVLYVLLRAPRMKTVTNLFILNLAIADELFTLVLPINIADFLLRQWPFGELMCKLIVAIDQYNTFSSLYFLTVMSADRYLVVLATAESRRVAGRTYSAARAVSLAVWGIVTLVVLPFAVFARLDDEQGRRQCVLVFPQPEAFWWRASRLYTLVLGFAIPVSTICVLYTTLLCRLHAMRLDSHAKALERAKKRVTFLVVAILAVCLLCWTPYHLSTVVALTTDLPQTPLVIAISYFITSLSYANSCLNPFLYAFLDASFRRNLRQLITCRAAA
OX1R antag-2 – antagonists of human orexin 1 receptor (OX1R); OX1R-expressing cells, FRET antagonist read-out; inhibition, % at 6.6 µM; AID 485270, 2010; 330,000 tested, 1.8% active; Orexin/Hypocretin receptor type 1 (Homo sapiens), O43613; in the data active = inhibition mostly above about 38%, no sharp cut-off; inactive = mostly below about 40%
CHO parental Ca – ATP-evoked calcium signal inhibitors, parental CHO, primary screen, counter-screen for OX1R antagonist project, cell-based, fluorescence, Fluo-8 calcium dye. parental CHO-K1, ATP-induced calcium, Fluo-8 fluorescence. inhibition, % at 5.6 µM. 330,000 tested, 0.63% active. AID 463079, 2010;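 active = inhibition above that plate's mean sample inhibition plus 3 SD, cut at about 26% in these data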
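Measured by: calcium-sensitive Fluo-8 fluorescence / Test system: CHO parental line / Controls: ATP-challenged DMSO wells low, unchallenged DMSO wells high / Measure: % inhibition / Compound: single nominal dose of 5.6 µM per compound / Replicates: single well per compound, no replicates / Reagent: ATP as calcium-mobilizing challenge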
OX1R HTRF conf – OX1R (HCRTR1) antagonists, confirmation, cell-based, HTRF; 1,800 tested, 49% active; shares compounds with OX1R antag-2; OX1R-expressing cells, HTRF antagonist assay; inhibition, % at 6.6 µM; in the data active = inhibition above about 55%;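 also: CHO cells expressing OX1R stimulated with orexin A at about EC80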
CHO-K1 HTRF – signal inhibition in parental CHO-K1 cells, counter-screen for OX1R antagonist project, cell-based, HTRF. 1,800 tested, 48% active. HTRF counterscreen. inhibition, % at 6.6 µM. shares compounds with OX1R antag-2; in the data active = inhibition above about 17%
Large screens that a line does not name were inactive (follow-up assays come after a bar, where shown). This is a sample that favours compounds with a hit; in the whole collection about 3.1% have one here.

CCc1cc[n+](-c2nc([O-])sc2C=O)cc1	OX1R antag-2 149 | OX1R HTRF conf inactive | CHO-K1 HTRF 62
O=C(NCCCN1CCOCC1)c1ccccc1N1C(=O)[C@@H]2Cc3c([nH]c4ccccc34)C(c3ccccc3)N2C1=O (stereo partly specified)	none (no result: OX1R antag-1, GPR7 antag, OX1R antag-2, CHO parental Ca)
COc1ccccc1NC(=O)c1nn(-c2ccc(F)c(F)c2)ccc1=O	none
COCCN(C(=O)CSc1nnc(-c2ccc(C)cc2)n1N)c1c(N)n(Cc2ccccc2)c(=O)[nH]c1=O	none
O=C1/C(=N\S(=O)(=O)c2cccs2)C([n+]2ccccc2)=C([O-])c2ccccc21	OX1R antag-2 94 | OX1R HTRF conf 78 | CHO-K1 HTRF 119
C#CCC1c2ccccc2CCN1CC=C (stereo unspecified)	none (no result: OX1R antag-1, GPR7 antag, OX1R antag-2, CHO parental Ca)
O=[N+]([O-])c1cccnc1Sc1ccc(F)cc1	none (no result: GPR7 antag)
Cc1ccc(C(=O)Oc2cccc(NC(=O)c3cccs3)c2)cc1S(=O)(=O)N1CCOCC1	OX1R antag-2 79 | OX1R HTRF conf inactive | CHO-K1 HTRF inactive
Cc1c(C(=O)Nc2ccc3c(c2)OCCO3)oc2ccc(Br)cc12	OX1R antag-2 82 (no result: GPR7 antag) | OX1R HTRF conf 76 | CHO-K1 HTRF inactive
O=C1C=C(N2CCCCC2)c2ccccc2C1=O	OX1R antag-2 84 (no result: GPR7 antag) | OX1R HTRF conf 66 | CHO-K1 HTRF 110
Cc1ccc2cc3cc(C(=O)NCCCN4CCCCCC4)oc3nc2c1	OX1R antag-2 82 | OX1R HTRF conf inactive | CHO-K1 HTRF 36
COc1ccc(NC(=O)C2CCCCN2S(=O)(=O)c2ccc(F)cc2)cc1 (stereo unspecified)	OX1R antag-2 87 | OX1R HTRF conf inactive | CHO-K1 HTRF inactive
O=C(Nc1ccc(C(=O)O)cc1)Nc1cccc([N+](=O)[O-])c1	none
Cc1cc(O)ccc1C1(c2ccc(O)cc2C)OC(=O)c2ccccc21	none
Cc1ccc([C@@H]2CC=C(C(=O)O)[C@H](c3ccccc3F)N2S(=O)(=O)c2ccccc2C)cc1	OX1R antag-2 78 (no result: GPR7 antag) | OX1R HTRF conf 81 | CHO-K1 HTRF inactive
Nc1nnc(-c2cc3ccccc3oc2=O)s1	OX1R antag-2 152 | OX1R HTRF conf inactive | CHO-K1 HTRF 50
Nc1[nH]c(C(=O)c2ccccc2)c(-c2cc(F)ccc2Br)c1C(=O)NCCc1c[nH]c2ccccc12	none (no result: OX1R antag-1, GPR7 antag, OX1R antag-2, CHO parental Ca)
Oc1ccc(Cl)cc1C=Nc1ccccc1Br	none
O=C(c1cc([N+](=O)[O-])cc([N+](=O)[O-])c1)N(c1ccccn1)c1ccccn1	OX1R antag-2 103 | OX1R HTRF conf inactive | CHO-K1 HTRF 72
COc1cccc(/C=C2/SC(=S)N(CC(=O)NNC(=O)c3ccccc3OC)C2=O)c1	OX1R antag-2 86 | OX1R HTRF conf 96 | CHO-K1 HTRF inactive
O=Nc1ccc(O)c2ncccc12	OX1R antag-2 105 | OX1R HTRF conf inactive | CHO-K1 HTRF 39
Cc1ccc(C(=O)Nn2cnnc2)cc1S(=O)(=O)N1CCOCC1	OX1R antag-2 86 | OX1R HTRF conf inactive | CHO-K1 HTRF inactive
COC(=O)c1cc(NC(=O)/C=C/c2ccc3c(c2)OCO3)cc(C(=O)OC)c1	none
COc1ccc([C@@H]2CC=C(C(=O)O)[C@H](c3cccc(Cl)c3)N2S(=O)(=O)c2ccccc2C)cc1	OX1R antag-2 88 (no result: GPR7 antag) | OX1R HTRF conf 91 | CHO-K1 HTRF inactive
COc1cccc(Nc2c(Nc3cccc(OC)c3)c(=O)c2=O)c1	none
N#Cc1cccn1-c1nccc(-c2cccs2)n1	OX1R antag-2 87 | OX1R HTRF conf 75 | CHO-K1 HTRF inactive
COc1cccc(CNC(=O)c2cc3oc4ccccc4c3n2C)c1OC	none
O=P(OC1CCCCC1)(OC1CCCCC1)C(O)c1ccc(Cl)cc1Cl (stereo unspecified)	none
COc1ccc(NC(=O)CNC(=O)c2ccc([N+](=O)[O-])cc2)cc1	none
Cc1cc(NC(=O)Cn2c(=O)oc3ccccc32)no1	none (no result: GPR7 antag)
CCCCn1c(=NC(=O)c2cccnc2)c(C(=O)OCC)cc2c(=O)n3ccccc3nc21	none (no result: OX1R antag-1, OX1R antag-2, CHO parental Ca)
Cn1c(=O)c2nc(Cl)c(-c3ccccc3)nc2n(C)c1=O	OX1R antag-2 87 | OX1R HTRF conf inactive | CHO-K1 HTRF 80
Cc1ncsc1CCOC(=O)c1ccc([N+](=O)[O-])cc1	OX1R antag-2 82 | OX1R HTRF conf inactive | CHO-K1 HTRF 34
O=C1[C@H](Cc2ccccc2)NCCCC[C@H](c2ccc(Cl)cc2)N1Cc1ccc(Cl)cc1	none (no result: OX1R antag-1, GPR7 antag, OX1R antag-2, CHO parental Ca)
O=C(CS(=O)c1ccc(C(F)(F)F)cc1[N+](=O)[O-])Oc1ccccc1 (stereo unspecified)	OX1R antag-2 86 | OX1R HTRF conf inactive | CHO-K1 HTRF inactive
COc1cccc(OC)c1C(=O)NCCNc1nc2cc(C)cc(C)c2cc1C#N	none (no result: OX1R antag-1, GPR7 antag, OX1R antag-2, CHO parental Ca)
O=C1N=C(N2C=CC(=C3C=CNC=C3)C=C2)/C(=C/N=NC(=O)c2ccccc2O)S1	OX1R antag-2 108 | OX1R HTRF conf 68 | CHO-K1 HTRF 109
NC(=O)C1CCN(C2=C(NS(=O)(=O)c3ccc(Cl)cc3)C(=O)c3ccccc3C2=O)CC1	OX1R antag-2 179 | OX1R HTRF conf inactive | CHO-K1 HTRF 57
CC1(C)Cc2ccccc2C2=NNC(=O)C2=N1	OX1R antag-2 117 | OX1R HTRF conf inactive | CHO-K1 HTRF 78
CC1Cc2ccccc2N1C(=O)CNCCCN(C)C (stereo unspecified)	none
CN(C(=O)CSc1nc2ccc([N+](=O)[O-])cc2s1)C1CCS(=O)(=O)C1 (stereo unspecified)	OX1R antag-2 83 | OX1R HTRF conf 70 | CHO-K1 HTRF 40
Cc1cccc(NC(=O)C2CCCN(S(=O)(=O)c3cccc4nsnc34)C2)n1 (stereo unspecified)	OX1R antag-2 84 | OX1R HTRF conf inactive | CHO-K1 HTRF 18
NC(=O)CC(NC(=O)Cc1cccc2ccccc12)c1ccc(NCCN2CCCC2)c([N+](=O)[O-])c1 (stereo unspecified)	OX1R antag-2 84 | OX1R HTRF conf inactive | CHO-K1 HTRF inactive
CC1CC(C)CN(C(=O)COC(=O)/C=C/c2cccc([N+](=O)[O-])c2)C1 (stereo unspecified)	none (no result: OX1R antag-1, GPR7 antag, OX1R antag-2, CHO parental Ca)
COC(=O)C1=C(C)N(Cc2ccccc2C(F)(F)F)C(=NCc2cc(OC)c(OC)c(OC)c2)NC1CCc1ccccc1 (stereo unspecified)	none (no result: OX1R antag-1, GPR7 antag, OX1R antag-2, CHO parental Ca)

Assay outcomes (PubChem BioAssay)
